Results pooled from the literature.
Protocols differ between the studies behind these lines.
Target: Serine/threonine-protein kinase 32C (STK32C, Homo sapiens, UniProt Q86UX6)

Compound	assay	conditions	endpoint	value
Cc1cc(O)c(-c2ccc([C@@H](C)CN(C)C)cc2)c2c1[nH]c(=O)c1sccc12	enzyme activity, inhibitor	0.1 µM, lysate	inhibition	-1.49%
CCCCC(=O)Nc1ccc(-c2ccc3ncn(CCC)c(=O)c3c2)cn1	binding, competition with immobilised ligand	0.5 µM	remaining binding	92%
C[C@H]1CC[C@H](n2c3cnccc3c3cnc(Nc4ccc5c(n4)CCN(C(=O)CO)C5)nc32)CC1	cell-free assay	1 µM	remaining signal	100%
C=CC(=O)N1CCC[C@@H](n2nc(-c3ccc(Oc4ccccc4)cc3)c3c(N)ncnc32)C1	enzyme activity, inhibitor	1 µM	inhibition	14%
N#Cc1ccc(NC(=O)Nc2ccccc2)cc1	cell-free assay, competition with immobilised ligand	25 µM	remaining binding	77%
C#Cc1cnc(Nc2ccnc(CO)c2)nc1Nc1ccccc1S(C)(=O)=NC#N (stereo not shown)	cell-free assay	1 µM	remaining signal	100%
CO[C@@H]1[C@H](N(C)C(=O)c2ccccc2)C[C@H]2O[C@]1(C)n1c3ccccc3c3c4c(c5c6ccccc6n2c5c31)C(=O)NC4	enzyme activity, inhibitor	1 µM	inhibition	0%
COc1ccc2oc(-c3ccc4nc(N)oc4c3)c/c(=N\c3ccccc3NC(=O)CCN)c2c1	binding	1 µM	remaining binding	100%
Cc1ccc(NC(=O)c2ccnc(C(F)(F)F)c2)cc1-c1cc(OCCO)nc(N2CCOCC2)c1	binding	1 µM	remaining binding	100%
CC(C)S(=O)(=O)c1ccc2nccc(Nc3ccc4sc(C5CCCC5)nc4c3)c2c1	enzyme activity, inhibitor	1 µM	activity vs control	102%
